ChEMBL document CHEMBL1124636, “3,4-Dihydro-2H-1-benzopyran-2-carboxylic acids and related compounds as leukotriene antagonists” (J Med Chem, 1989)

Key:
Cavia porcellus [1] = assay: Inhibition of leukotriene D4 induced bronchoconstriction in anesthetized guinea pigs after intravenous administration at a dose of 10 mg/kg; type: functional; conditions: for ED50: read-out: ID50 (the source's name)
Procedure, shortened: (§1)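 Male Hartley guinea pigs, 400–600 g, urethane 2 g/kg ip, jugular cannula, propranolol 0.1 mg/kg iv 5 min before challenge, succinylcholine 1.2 mg/kg iv, ventilated. Vehicle or drug iv 30 s before LTD4 25 µg/kg iv; tracheal pressure change.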

[2] = test system: Cysteinyl leukotriene receptor (Cavia porcellus); assay: Inhibitory activity to block binding of [3H]leukotriene D4 to Cysteinyl leukotriene D4 receptor sites in homogenized guinea pig lung at 10 uM
[3] = molecular target: T1, Cysteinyl leukotriene receptor 1 (Cavia porcellus, UniProt Q2NNR5); assay: Inhibitory activity of compound to block binding of [3H]leukotriene D4 to Cysteinyl leukotriene D4 receptor sites in homogenized guinea pig lung
T1 sequence (Q2NNR5 whole entry): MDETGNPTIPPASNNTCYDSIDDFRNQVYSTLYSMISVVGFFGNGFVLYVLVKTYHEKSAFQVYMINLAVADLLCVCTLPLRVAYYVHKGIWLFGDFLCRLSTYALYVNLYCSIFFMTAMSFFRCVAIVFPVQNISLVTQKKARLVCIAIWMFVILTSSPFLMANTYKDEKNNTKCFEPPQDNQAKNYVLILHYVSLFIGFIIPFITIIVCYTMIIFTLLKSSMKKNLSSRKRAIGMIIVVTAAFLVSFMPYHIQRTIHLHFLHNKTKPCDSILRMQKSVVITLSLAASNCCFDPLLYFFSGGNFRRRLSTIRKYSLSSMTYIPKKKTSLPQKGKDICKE
Procedure, shortened: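 Lung from male Hartley guinea pigs (400–500 g), homogenized in sucrose/Tris pH 7.5 with protease inhibitors; 30000g membrane pellet in 10 mM PIPES pH 7.5, 50 mM NaCl. Binding: Tyrode, 0.1% BSA, 1 mM glycine, 1 mM cysteine, 3.5 nM [3H]LTD4, 100–200 µg protein, 20 °C, 30 min; glass-fiber filtration. Nonspecific with 10^-6 M LTD4. Triplicate screen at 10 µM; IC50 by linear regression.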

Cavia porcellus [4] = assay: (§2) Inhibition of leukotriene D4 induced bronchoconstriction in anesthetized guinea pigs after aerosol administration as 1% solution; type: functional
Procedure, shortened: (§3)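 Guinea pigs given propranolol 0.1 mg/kg iv 5 min before 5-min ultrasonic nebulizer exposure to aqueous, NaOH-neutralized drug (% w/v) or distilled water, breathing spontaneously. LTD4 50 µg/kg iv 30 s after exposure; tracheal pressure change.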

Cavia porcellus [5] = species: Cavia porcellus; assay: In vitro activity to inhibit SRS-A induced contraction of guinea pig ileum
Cavia porcellus [6] = species: Cavia porcellus; assay: In vitro activity to inhibit leukotriene D4 induced contraction of guinea pig trachea; type: functional; conditions: read-out: pA2 (converted)
Procedure, shortened: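 Guinea pig tracheal smooth muscle contracted by LTD4; pA2 and Schild slope reported.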

Cavia porcellus [7] = assay: In vivo guinea pig bronchoconstriction against leukotriene C4 when administered a compound dose (mg/kg) intravenously; type: functional; conditions: Lung, iv, read-out: ID50 (the source's name)
Cavia porcellus [8] = assay: In vivo guinea pig bronchoconstriction against leukotriene D4 when administered a compound dose (mg/kg) intravenously; type: functional; conditions: Lung, iv, read-out: ID50 (the source's name); procedure, shortened: as §1
[9] = test system: Cysteinyl leukotriene receptor (Cavia porcellus); assay: Inhibitory activity to block binding of [3H]leukotriene D4 to LTD4 receptor sites in homogenized guinea pig lung at 10 uM
[10] = molecular target: Cysteinyl leukotriene receptor (Cavia porcellus); assay: Inhibitory activity to block binding of [3H]leukotriene D4 to LTD4 receptor sites in homogenized guinea pig lung
Cavia porcellus [11] = assay: Inhibition of leukotriene D4 induced bronchoconstriction in anesthetized guinea pigs after intravenous administration; type: functional; conditions: read-out: ID50 (the source's name); procedure, shortened: as §1
Cavia porcellus [12] = assay: as §2; type: functional, organism-based; procedure, shortened: as §3
[13] = molecular target: Dual specificity calcium/calmodulin-dependent 3',5'-cyclic nucleotide phosphodiesterase 1A (Bos taurus, UniProt P14100); assay: Inhibition of bovine heart Phosphodiesterase 1A
Rattus norvegicus = species: Rattus norvegicus; assay: Inhibitory activity to inhibit Inophore-induced arachidonic acid metabolism (inhibition of LTB4 formation) in rat; type: functional, organism-based
Procedure, shortened: (§4)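 Rat peritoneal macrophages adhered 90 min at 37 °C, labeled with [14C]arachidonic acid 90 min, washed. Compound 30 min at 37 °C, then A23187 0.5 µM for 20 min. LTB4 and PGE2 in medium by radioimmunoassay.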

[14] = Inhibitory activity to inhibit Inophore-induced arachidonic acid metabolism (inhibition of PGE-2 formation) in rat; type: functional; procedure, shortened: as §4
[15] = test system: Cysteinyl leukotriene receptor (Cavia porcellus); assay: Inhibitory activity of compound to block binding of radiolabeled leukotriene D4 to receptor sites in homogenized guinea pig lung at 10 uM
[16] = molecular target: T2, Cysteinyl leukotriene receptor 1 (Cavia porcellus) (UniProt Q2NNR5); assay: as §2; conditions: concentration not given here; procedure, shortened: as §3
T2 sequence (whole entry): T1 sequence (Q2NNR5 whole entry)

Chain of Dual specificity calcium/calmodulin-dependent 3',5'-cyclic nucleotide phosphodiesterase 1A (P14100 whole entry): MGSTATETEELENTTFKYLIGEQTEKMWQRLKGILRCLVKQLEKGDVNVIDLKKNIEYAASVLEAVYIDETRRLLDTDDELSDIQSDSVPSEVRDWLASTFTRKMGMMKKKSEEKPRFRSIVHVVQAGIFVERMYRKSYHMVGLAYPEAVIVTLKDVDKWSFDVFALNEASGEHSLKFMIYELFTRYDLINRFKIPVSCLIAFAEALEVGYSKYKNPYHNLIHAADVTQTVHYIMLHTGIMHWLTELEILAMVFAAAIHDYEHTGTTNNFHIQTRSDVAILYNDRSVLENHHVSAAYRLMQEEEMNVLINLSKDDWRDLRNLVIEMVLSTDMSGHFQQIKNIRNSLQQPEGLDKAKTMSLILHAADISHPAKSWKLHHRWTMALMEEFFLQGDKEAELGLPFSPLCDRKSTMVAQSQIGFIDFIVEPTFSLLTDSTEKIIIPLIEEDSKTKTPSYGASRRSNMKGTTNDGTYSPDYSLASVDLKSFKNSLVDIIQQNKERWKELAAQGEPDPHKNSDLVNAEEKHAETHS

| inhibition [2] | inhibition [9] | Compound | inhibition in vivo at 10 mg/kg (Cavia porcellus [1]) | Inhibition (Cavia porcellus [4]) | also measured |
| --- | --- | --- | --- | --- | --- |
| 63% | – | CCCc1c(OCCCOc2cc3c(cc2C(C)=O)CCC(C(=O)O)O3)ccc(C(C)=O)c1O (configuration not stated) | 35% | 31% | IC50 [3]: 6 µM |
| – | – | CCCc1c(OCCCCCOc2cc3c(cc2C(C)=O)CC[C@H](C(=O)O)O3)ccc(C(C)=O)c1O | – | – | IC50 (Cavia porcellus [5]): 0.1 µM; Kb (Cavia porcellus [6]): 0.794 µM; ED50 (Cavia porcellus [7]): 6 mg/kg; ED50 (Cavia porcellus [8]): 4 mg/kg |
| – | 72% | CCCc1c(OCCCCCOc2ccc3c(c2C(C)=O)OC(C(=O)O)CC3)ccc(C(C)=O)c1O (configuration not stated) | 19% | 1% | IC50 [10]: 5 µM |
| 0% | – | CCCc1c(OCCCS(=O)(=O)c2ccc(C(=O)CCC(=O)O)cc2)ccc(C(C)=O)c1O [L-648051] | 73% | 70% | ED50 (Cavia porcellus [11]): 6 mg/kg; IC50 (Cavia porcellus [12]): 0.7 % conc |
| 8% | – | CCCc1c(OCCOCCOc2cc3c(cc2C(C)=O)CCC(C(=O)O)O3)ccc(C(C)=O)c1O (configuration not stated) | 50% | 31% | ED50 (Cavia porcellus [11]): 10 mg/kg |
| – | 47% | CCCc1c(OCCCCCOc2cc3c(cc2C(C)=O)CCC(CCCCC(=O)O)O3)ccc(C(C)=O)c1O (configuration not stated) | 10% | – | – |
| 52% | – | CCCc1c(OCCCCCOc2cc3c(cc2C(=O)CC)CCC(C(=O)O)O3)ccc(C(C)=O)c1O (configuration not stated) | 7% | 60% | IC50 (Cavia porcellus [12]): 0.3 % conc |
| 57% | – | CCCc1c(OCCCCCOc2cc3c(cc2Br)CCC(C(=O)O)O3)ccc(C(C)=O)c1O (configuration not stated) | 13% | 0% | – |
| – | – | CC(C)C(C)c1nc2c(=O)[nH]c(=O)[nH]c2[nH]1 (configuration not stated) | – | – | IC50 [13]: 100 µM |
| – | 65% | CCCc1c(OCCCCCOc2cc(OCC(=O)O)ccc2C(C)=O)ccc(C(C)=O)c1O | 20% | 46% | IC50 [10]: 5 µM; IC50 (Cavia porcellus [12]): 1 % conc |
| – | – | O=S(=O)(Nc1cccc(OCc2ccc3ccccc3n2)c1)C(F)(F)F [RITOLUKAST] | 61% | – | ED50 (Cavia porcellus [11]): 4 mg/kg |
| – | – | CC(C)c1ccc2c(c1)c(SC(C)(C)C)c(CC(C)(C)C(=O)O)n2Cc1ccc(Cl)cc1 | – | – | IC50 (Rattus norvegicus): 0.2 µM; IC50 [14]: 5 µM |
| 12% | – | CCCc1c(OCCCCCOc2cc3c(cc2C(C)=O)CC(C(=O)O)O3)ccc(C(C)=O)c1O (configuration not stated) | 25% | 88% | IC50 (Cavia porcellus [12]): 0.04 % conc |
| 20% | – | CCCc1c(OCCCCCCc2cc3c(cc2C(C)=O)CCC(C(=O)O)O3)ccc(C(C)=O)c1O (configuration not stated) | 46% | 65% | IC50 (Cavia porcellus [12]): 0.3 % conc |
| – | 87% | CCCc1c(OCCCCCOc2cc3c(cc2C(C)=O)CCC(C(=O)NS(=O)(=O)c2ccccc2)O3)ccc(C(C)=O)c1O (configuration not stated) | 26% | 53% | IC50 [10]: 2 µM; IC50 (Cavia porcellus [12]): 1 % conc |
| – | 68% | CCCc1c(OCCC(C)(C)CCOc2cc3c(cc2C(C)=O)CCC(C(=O)O)O3)ccc(C(C)=O)c1O (configuration not stated) | 15% | 23% | IC50 [10]: 7 µM |
| – | 81% | CCCc1c(OCCCCCOc2cc3c(cc2C(C)=O)CCC2(CCC(C(=O)O)CC2)O3)ccc(C(C)=O)c1O (configuration not stated) | 32% | 83% | IC50 [10]: 4 µM; IC50 (Cavia porcellus [12]): 0.08 % conc |
| – | 94% | CCCc1c(OCCCCCOc2cc3c(cc2C(C)=O)CCC(CCC(=O)O)O3)ccc(C(C)=O)c1O (configuration not stated) | 86% | 31% | ED50 (Cavia porcellus [1]): 5 mg/kg; IC50 [10]: 2 µM |
| – | 0% | CC(=O)c1ccc(OCCCCCOc2cc3c(cc2C(C)=O)CCC(C(=O)O)O3)cc1O (configuration not stated) | 85% | 0% | ED50 (Cavia porcellus [11]): 5 mg/kg |

| inhibition [2] | inhibition [9] | Compound | inhibition in vivo at 10 mg/kg (Cavia porcellus [1]) | Inhibition (Cavia porcellus [4]) | also measured |
| --- | --- | --- | --- | --- | --- |
| – | – | O=C(O)CCSC(SCCC(=O)O)c1ccccc1CCCCCCCCc1ccccc1 | 20% | 58% | Inhibition [15]: 81% |
| – | – | CCCc1c(OCCCCCOc2c(C(C)=O)cc3c(c2CCC)OC(C(=O)O)CC3)ccc(C(C)=O)c1O (configuration not stated) | – | – | inhibition [16]: 44% |
| – | 98% | COc1cc(C(=O)NS(=O)(=O)c2ccccc2)ccc1Cn1ncc2ccc(NC(=O)OC3CCCC3)cc21 [ICI-198615] | 100% | 99% | ED50 (Cavia porcellus [11]): 0.03 mg/kg; IC50 [10]: 0.001 µM; IC50 (Cavia porcellus [12]): 0.006 % conc |
| 96% | – | CCCc1c(OCCCCCCOc2cc3c(cc2C(C)=O)CCC(C(=O)O)O3)ccc(C(C)=O)c1O (configuration not stated) | 66% | 36% | ED50 (Cavia porcellus [11]): 5 mg/kg; IC50 [3]: 5 µM |
| – | – | CCCc1c(OCCCCc2nnn[nH]2)ccc(C(C)=O)c1O [TOMELUKAST] | 77% | 62% | ED50 (Cavia porcellus [11]): 5 mg/kg; IC50 (Cavia porcellus [12]): 0.4 % conc |
| – | – | CCCc1c(OCCCSc2ccc([C@@H](O)[C@H](C)CC(=O)O)cc2)ccc(C(C)=O)c1O [L-649923] | 72% | – | ED50 (Cavia porcellus [11]): 6 mg/kg |
| 26% | – | CCCc1c(OCc2ccccc2CCOc2cc3c(cc2C(C)=O)CCC(C(=O)O)O3)ccc(C(C)=O)c1O (configuration not stated) | 24% | 12% | – |
| – | 48% | CCCc1c(OCCCCCOc2cc3c(cc2[N+](=O)[O-])CCC(C(=O)O)O3)ccc(C(C)=O)c1O (configuration not stated) | 18% | 0% | – |
| – | – | Cn1c(=O)c2[nH]cnc2n(C)c1=O [THEOPHYLLINE] | – | – | IC50 [13]: 500 µM |
| 26% | – | CCCc1c(OCCCCOc2cc3c(cc2C(C)=O)CCC(C(=O)O)O3)ccc(C(C)=O)c1O (configuration not stated) | 36% | 37% | – |
| – | – | COc1ccc2c(c1)c(CC(=O)O)c(C)n2C(=O)c1ccc(Cl)cc1 [INDOMETHACIN] | – | – | IC50 (Rattus norvegicus): 60 µM; IC50 [14]: 0.1 µM |
| – | 45% | CCCc1c(OCCCCCOc2cc3c(cc2Cl)CCC(C(=O)O)O3)ccc(C(C)=O)c1O (configuration not stated) | 16% | 0% | – |
| 11% | – | CCCc1c(OCCCCCOc2ccc3c(c2)OC(C(=O)O)CC3)ccc(C(C)=O)c1O (configuration not stated) | 0% | 50% | IC50 (Cavia porcellus [12]): 1 % conc |
| – | 64% | CCCc1c(OCCCCCOc2cc3c(cc2C(C)=O)CCC(C)(C(=O)O)O3)ccc(C(C)=O)c1O (configuration not stated) | 50% | 85% | ED50 (Cavia porcellus [11]): 10 mg/kg; IC50 [10]: 6 µM; IC50 (Cavia porcellus [12]): 0.2 % conc |
| 65% | – | CCCc1c(OCCCCCOc2cc3c(cc2C(C)=O)CCC(C(=O)O)C3)ccc(C(C)=O)c1O (configuration not stated) | 51% | 23% | ED50 (Cavia porcellus [1]): 10 mg/kg; IC50 [3]: 7 µM |
| 47% | – | CCCc1c(O)c(C(C)=O)cc(Cl)c1OCCCCCOc1cc2c(cc1C(C)=O)CCC(C(=O)O)O2 (configuration not stated) | 11% | 10% | – |
| 60% | – | CCCc1c(OCc2cccc(COc3cc4c(cc3C(C)=O)CCC(C(=O)O)O4)c2)ccc(C(C)=O)c1O (configuration not stated) | 20% | 28% | IC50 [3]: 7 µM |
| – | 94% | CCCc1c(OCCCOc2cc(NC(=O)c3nn[nH]n3)c(C)cc2Cl)ccc(C(C)=O)c1O [CGP-35949] | 49% | – | IC50 [10]: 1 µM |
